In publication PMC4172508 (Bioorganic & medicinal chemistry, 2014):

Experiments:
[1] = Release of NSC-743380 from esterified derivatives in PBS; type: physicochemical; conditions: PBS pH 7.4, 0.5 mg/ml, 37°C
In short: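 Test compound was made to 0.5 mg/ml in PBS pH 7.4 containing 12% DMSO and 18% acetonitrile (diluted from a DMSO/acetonitrile stock). It was held in a 37°C water bath for up to 24 h. Aliquots were taken at 0–24 h, frozen at −20°C, diluted 50-fold in acetonitrile and run on C18 HPLC (acetonitrile/water gradient, 0.2% formic acid, UV 280 nm). Data come from one of two experiments.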

H157 cells [2] = test: Cell viability, sulforhodamine B assay; type: cell-based; conditions: H157, 3 days after treatment
In short: (§1)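 Human lung cancer cells were treated with a range of test-compound concentrations. Viability was read by sulforhodamine B assay 3 days after treatment. DMSO-treated control cells were set as 100. Values are mean ± SD of quadruplicate wells.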

H460 cells [3] = test: Cell viability, sulforhodamine B assay; type: cell-based; conditions: H460, 3 days after treatment
In short: as §1

Calu3 cells [4] = test: Cell viability, sulforhodamine B assay; type: cell-based, human; conditions: Calu3, 3 days after treatment
In short: as §1

H1299 cells [5] = test: Cell viability, sulforhodamine B assay; type: cell-based; conditions: H1299, 3 days after treatment
In short: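 Sulforhodamine B assay on the lung cancer line. Cells were exposed to a range of test compound concentrations, and viability was read 3 days after treatment. DMSO-treated control cells were set to 100. Values are mean ± SD of quadruplicate wells.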

[6] = Stability of powder during storage; type: physicochemical; conditions: for time powder stable without detectable changes: non-evacuated container; for stability of powder (remaining): 37°C
In short: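 Powdered test compounds were stored at 4°C, room temperature (21°C) or 37°C. Aliquots were taken at time points and kept at −20°C. Each was dissolved in DMSO, diluted with 9 volumes of acetonitrile and analysed by C18 HPLC (acetonitrile/water gradient with 0.2% formic acid, UV 280 nm).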

[7] = Stability of stock solution; type: physicochemical; conditions: Solutol HS15 and ethyl alcohol
In short: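 Stock solution: 70 mg prodrug or 60 mg parent drug per ml of 75% (w/v) Solutol HS15 in ethanol (about 20% v/v ethanol). It was stored in capped brown glass tubes at room temperature or 4°C. At intervals, samples were diluted 100-fold in acetonitrile/water (4/1) for C18 HPLC with UV detection at 280 nm.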

[8] = Stability of injectable solution; type: physicochemical
[9] = Tissue distribution in nude mice bearing Calu3 xenograft tumors; type: in vivo; conditions: 24 h
In short: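 Nude mice (7–8 weeks) bearing subcutaneous Calu3 xenografts, one per group, received 60 mg/kg by tail vein in Solutol HS15/ethanol/0.9% NaCl. Mice were euthanised at 24 h. Liver, lungs, kidneys, spleen, small intestine and tumour were homogenised in methanol (50 mg/ml) on ice and mixed 1:1 with acetonitrile containing 0.2% formic acid and internal standard. Samples were centrifuged at 4°C and analysed by HPLC/MS.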

Balb/c mice = test: Acute toxicity study; type: in vivo
liver functions = test: Serum liver enzyme levels; type: in vivo; conditions: for serum liver enzyme activities: 25 mg/kd/day, each day for 8 days, blood 3 days after last treatment
liver = test: Histopathological analysis on livers; type: in vivo; conditions: 150 mg/kg once, livers harvested 48 h after treatment
In short: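 Mice received a single 150 mg/kg dose of test compound. Livers were harvested at 48 h, sectioned and examined histologically, with two mice per group.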

H157 cells [10] = conditions: previous study ref 5; cited from earlier work
H460 cells [11] = conditions: previous study ref 5; cited from earlier work
Calu3 cells [12] = conditions: previous study ref 5; cited from earlier work
H1299 cells [13] = conditions: previous study ref 5; cited from earlier work
[14] = test system: human renal cancer cell line A498 xenograft; conditions: compared with oncrasin-60 (NSC-741909); cited from earlier work
[15] = test system: KRAS-mutant lung cancer cell line H157 xenografts; conditions: cited from earlier work
[16] = compared with oncrasin-60 (NSC-741909); cited from earlier work
[17] = especially in low-pH conditions; cited from earlier work
[18] = animals treated with oncrasin-266, 60 mg/kg i.v.
[19] = 150 mg/kg i.p. daily for 3 days, 3 mice/group
[20] = 300 mg/kg i.p. on day 1 and day 2, 3 Balb/c mice/group
[21] = 150 mg/kg daily for 3 days, blood on day 6, surviving mice

For `O=C(CC1CCCCC1)OCc1cn(Cc2cccc(Cl)c2)c2ccccc12` [oncrasin-266, [1-(3-chlorobenzyl)-1H-indol-3-yl]methyl 2-cyclohexylacetate], the “time to complete the release of NSC-743380” value [1] was “about 6 hours”, the “anticancer activity (cell viability)” value (H157 cells [2]) was “equivalent anticancer activity as NSC743380” and the “anticancer activity (cell viability)” value (H460 cells [3]) was “equivalent anticancer activity as NSC743380”. The “anticancer activity (cell viability)” value (Calu3 cells [4]) was “equivalent anticancer activity as NSC743380”, the “anticancer activity (cell viability)” value (H1299 cells [5]) was “resistant” and the “time powder stable without detectable changes” value ([6]; 4°C) was “at least 90 days”. For the same compound, the “stability of powder (remaining)” value ([6]; by day 90) was less than 5%, the “time powder stable without detectable changes” value ([6]; room temperature) was “at least 90 days” and the “time stable in stock solution” value ([7]; 4°C) was “at least 4 weeks”. For the same compound, the “time stable in stock solution” value ([7]; room temperature) was “at least 2 weeks”, the “release of NSC-743380 from oncrasin-266” value ([8]; injectable solution, 7 hours, 37°C) was “higher than 10%” and the “oncrasin-266 hydrolyzed to release NSC-743380” value ([8]; injectable solution, within 7 hours, room temperature) was “about 10%”. The “oncrasin-266 detected in the liver” value [9, 18] was “high concentration”, the “survival / death of mice” value (Balb/c mice; [19]) was “none of the oncrasin-266-treated mice died” and the “survival / death of mice” value (Balb/c mice; [20]) was “one died on day 4 and the remaining two survived for at least 2 weeks”. For the same compound, the tolerability in vivo (Balb/c mice; 150-300 mg/kg i.p., mice) was “better tolerated than NSC-743380”, the “serum liver enzyme activities” value (liver functions) was “mostly in normal ranges” and the “blood alanine transaminase (ALT)” value (liver functions; [21]) was “about 115 Units/L”. For the same compound, the “blood alkaline phosphatase (ALP)” value (liver functions; [21]) was roughly 50 Units/L and the “histopathological changes in liver” value (liver) was “no obvious changes”.
In the case of `OCc1cn(Cc2cccc(Cl)c2)c2ccccc12` [NSC-743380], the “anticancer activity (cell viability)” value (H1299 cells [5]) was “resistant”, the “stability of powder (remaining)” value ([6]; over 14 days) was less than 5% and the “time stable in stock solution” value ([7]; room temperature) was “at least 1 weeks”. For the same compound, the “loss in injectable solution” value ([8]; 37°C, 7 h) was “more than 20%”, the “change in injectable solution” value ([8]; room temperature, 7 h) was “little change” and the “tissues in which NSC-743380 was detectable” value [9, 18] was “liver, lungs, kidneys, and subcutaneous tumor tissue”. For the same compound, the “tissues in which NSC-743380 was detected” value ([9]; mice treated with NSC-743380, 60 mg/kg i.v.) was “lungs, intestine, and subcutaneous tumor tissue”, the “survival / death of mice” value (Balb/c mice; [19]) was “Two mice in the NSC-743380-treated group died on day 5” and the “survival / death of mice” value (Balb/c mice; [20]) was “All three mice injected with NSC-743380 died on day 3”. For the same compound, the “serum liver enzyme activities” value (liver functions) was “mostly in normal ranges”, the “blood alanine transaminase (ALT)” value (liver functions; [21]) was “about 1936 Units/L” and the “histopathological changes in liver” value (liver) was “liver cell damage (necrosis) was obvious”. For the same compound, the “sensitivity of cells to NSC743380 therapy” value (from here on “sensitivity of cells”) (H157 cells [10]) was “highly sensitive”, the “sensitivity of cells” value (H460 cells [11]) was “highly sensitive” and the “sensitivity of cells” value (Calu3 cells [12]) was “highly sensitive”. For the same compound, the “sensitivity of cells” value (H1299 cells [13]) was “resistant”, the “anticancer activity in xenograft tumor model” value [14] was “more effective anticancer activity” and the “in vivo tumor suppression” value [15] was “significant in vivo tumor suppression”. The “maximum tolerated dose / tolerability” value [16] was “much better tolerated” and the “behaviour in solutions with water” value [17] was “tends to form dimers in solutions with water and loses activity”.
